PG9 Ab binder: binds the HIV-1 gp120 antibody PG9 | TR-FRET gp120-PG9 antibody binding | AID 624416 | inhibition, % at 6.7 µM | hit rate 0.43% among 360,000; in the data active means inhibition above about 8.5%
NR2E3 ag-1: agonists of human NR2E3 nuclear receptor; Q9Y5X4; CHO-S Gal4-NCOR/VP16-NR2E3 two-hybrid, luciferase; inhibition of corepressor binding, % at 3.98 µM; hit rate 0.35% among 360,000; AID 602229;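 active means inhibition above the mean of all tested compounds plus 3 SD, cut at about 70% in these data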;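 further: 0% = DMSO with NR2E3 transfected cells and 100% = cells lacking NR2E3 construct; higher means lower luciferase signal from less NR2E3 corepressor binding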
Target sequence (Q9Y5X4 whole entry, looked up, the tested form may be a part): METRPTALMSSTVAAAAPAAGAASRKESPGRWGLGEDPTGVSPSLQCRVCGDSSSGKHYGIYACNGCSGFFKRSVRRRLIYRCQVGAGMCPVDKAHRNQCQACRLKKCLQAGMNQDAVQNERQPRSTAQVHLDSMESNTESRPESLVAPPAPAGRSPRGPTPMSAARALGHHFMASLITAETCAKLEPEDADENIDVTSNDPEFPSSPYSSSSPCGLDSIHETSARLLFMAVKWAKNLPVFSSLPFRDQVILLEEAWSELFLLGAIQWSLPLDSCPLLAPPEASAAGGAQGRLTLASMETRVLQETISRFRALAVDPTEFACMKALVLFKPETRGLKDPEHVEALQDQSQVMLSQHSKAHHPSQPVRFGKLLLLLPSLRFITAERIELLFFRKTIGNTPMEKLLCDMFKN
NR1D1 modulator: Rev-erb alpha (human) modulation | AID 1259318 | hit rate 0.79% among 370,000 | Rev-erbα–FITC-DNA binding, fluorescence polarization, 90 min | activity, % at 10 µM | P20393;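 active means activity above about 14%, limit read from the data; passing the limit was not always enough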;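 further: 0% = DMSO wells with 35 nM protein and 100% = DMSO wells with 750 nM protein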
NR2E3 ag-2: agonists of human nuclear receptor NR2E3; hit rate 0.12% among 320,000; GST-NR2E3/biotin-RetCOR TR-FRET, 1536-well; inhibition of corepressor binding, % at 4.78 µM; Q9Y5X4;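 active means percent inhibition above the cutoff of mean plus 3 SD of all tested compounds, set per screening campaign, cut at about 20% in these data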;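 further: 0% = DMSO wells and 100% = biotin wells as full block of FRET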
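System: GST-tagged NR2E3 plus biotinylated RetCOR corepressor; Buffer or medium: pH 7.5 Tris-based buffer; Probe or stimulus: RetCOR corepressor, biotinylated, 7 nM; Doses: compound at 4.8 µM, single dose; Schedule: 5 h incubation at 4 °C; Technique: time-resolved FRET; Evaluation: percent inhibition of TR-FRET ratio; Replication: one well per compound, singlicate testing.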
Rev-erbA confirm: confirmation of modulators of human Rev-erb alpha DNA binding; shares compounds with NR1D1 modulator; Rev-erb alpha FITC-DNA binding, fluorescence polarization, 90 min; activation, % at 25 µM; hit rate 61% among 3,000;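 active means activation at or above a set limit, or at least 3 SD above the negative control mean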;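 further: 0% = 35 nM protein with DMSO and 100% = 750 nM protein high control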
RORg DNA counter: RORgamma DNA-binding activity, dose-response counter-screen. shares compounds with NR1D1 modulator. purified RORgamma protein-FITC-DNA binding, fluorescence polarization. IC50, µM. hit rate 8% among 910. AID 1259320;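 active means Compounds whose fitted half-maximal concentration for disrupting protein-DNA binding is below 10 micromolar; the record names Rev-erb in its text, so the target is in doubt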
Numbers without * were called inactive. A selection: hits, their analogues and other compounds. The true share with any hit is near 1.5%.

Results for O=C(COC(=O)c1ccc2ccccc2c1O)Nc1ccccc1 ?
PG9 Ab binder: 1; NR2E3 ag-1: -12; NR1D1 modulator: 59*; Rev-erbA confirm: 28*

Results for CCC(C)OC(=O)c1cc(C)nc2c(Br)cc(Br)cc12 (stereo not given) ?
PG9 Ab binder: 4; NR2E3 ag-1: 1; NR1D1 modulator: 46*; NR2E3 ag-2: 2; Rev-erbA confirm: 46*; RORg DNA counter: >40

How did Cc1cc(C)nc(Nc2cccc(Cl)c2)n1 do in these assays?
PG9 Ab binder: -1; NR2E3 ag-1: -26; NR1D1 modulator: -8

Results for O=C(CSc1nc(C2CCCCC2)nc2ccccc12)NCc1ccc2c(c1)OCO2 ?
PG9 Ab binder: 0; NR2E3 ag-1: -6; NR1D1 modulator: 20*; NR2E3 ag-2: 5; Rev-erbA confirm: 16

What do the screens show for `CCCCCCCCCCCCCCCC[N+](C)(C)Cc1ccccc1`?
NR1D1 modulator: -1

How did CC1CCN(c2ccc3nnc(CCC(=O)Nc4ccc(F)c(F)c4)n3n2)CC1 do in these assays?
PG9 Ab binder: -2; NR2E3 ag-1: -10; NR1D1 modulator: 28*; NR2E3 ag-2: -3; Rev-erbA confirm: 2

What do the screens show for `Nc1c(N2CCCC2)cc(Cl)c2nonc12`?
NR2E3 ag-1: -5; NR2E3 ag-2: 1

How did CN(C)c1cc(NC(=O)CNC(C)(C)C)c(O)c2c1C[C@H]1C[C@H]3[C@H](N(C)C)C(=O)C(C(N)=O)=C(O)[C@@]3(O)C(=O)C1=C2O do in these assays?
NR1D1 modulator: -36

How did COc1ccc(S(=O)(=O)N2CCCCCC2)cc1C(=O)Nc1ccc(C)cn1 do in these assays?
PG9 Ab binder: 0; NR2E3 ag-1: -12; NR1D1 modulator: 101*; NR2E3 ag-2: 5; Rev-erbA confirm: 30*; RORg DNA counter: 0.79*

Results for CCOc1cccc2cc(C(N)=O)c(=N)oc12 ?
PG9 Ab binder: 0; NR2E3 ag-1: -5; NR1D1 modulator: -6

Results for CC(=O)c1ccc(N2CCN(C(=O)CCCn3c(=S)[nH]c4cc5c(cc4c3=O)OCO5)CC2)cc1 ?
PG9 Ab binder: -2; NR2E3 ag-1: -15; NR1D1 modulator: 25*; NR2E3 ag-2: -2; Rev-erbA confirm: 17

What do the screens show for `Cc1cccc(-n2ncc3c2CCCC3NC(=O)c2cccs2)c1C` (stereo not given)?
PG9 Ab binder: -2; NR2E3 ag-1: 17; NR1D1 modulator: -2

What do the screens show for `CCC(=O)N(c1ccccc1)C1CCN(C(=O)C(Cc2ccccc2)NC(C)=O)CC1` (stereo not given)?
NR1D1 modulator: 3

What do the screens show for `O=C(Nc1cccc(Br)c1)c1cc(S(=O)(=O)N2CCOCC2)cs1`?
PG9 Ab binder: -1; NR2E3 ag-1: -5; NR1D1 modulator: 30*; NR2E3 ag-2: 0; Rev-erbA confirm: 5

How did O=C1C=C(N2CCOCC2)c2cccc3cccc1c23 do in these assays?
PG9 Ab binder: -5; NR2E3 ag-1: 6; NR1D1 modulator: -6

What do the screens show for `Cc1ccc(-c2nc3ncccc3o2)cc1NC(=O)CC(C)C`?
PG9 Ab binder: -1; NR2E3 ag-1: -8; NR1D1 modulator: 6; NR2E3 ag-2: -1

What do the screens show for `Brc1ccc(Sc2cnc3ccccc3n2)cc1`?
PG9 Ab binder: 7; NR2E3 ag-1: -45; NR1D1 modulator: 49*; NR2E3 ag-2: 5; Rev-erbA confirm: 35*; RORg DNA counter: >40

Results for O=c1oc2c3c4c(cc2c(C(F)(F)F)c1CCN1CCOCC1)CCCN4CCC3 ?
PG9 Ab binder: -2; NR2E3 ag-1: 6; NR1D1 modulator: 52*; NR2E3 ag-2: 0; Rev-erbA confirm: 63*; RORg DNA counter: >40

How did CCOC(=O)c1cc(C)nc(SC)c1C#N do in these assays?
PG9 Ab binder: -1; NR2E3 ag-1: -34; NR1D1 modulator: -1; NR2E3 ag-2: 4

How did Cc1csc(SCC(=O)Nc2nc3ccccc3s2)n1 do in these assays?
PG9 Ab binder: 0; NR2E3 ag-1: -45; NR1D1 modulator: -3; NR2E3 ag-2: 1

What do the screens show for `COc1ccc(-c2cc3ncc(C(C)=O)c(C)n3n2)cc1`?
PG9 Ab binder: 0; NR2E3 ag-1: -10; NR1D1 modulator: 36*; NR2E3 ag-2: -1; Rev-erbA confirm: 13

What do the screens show for `Cc1nc(SCC(=O)Nc2ccccc2C(F)(F)F)c(C#N)c(C)c1CC(=O)c1ccc(Br)cc1`?
PG9 Ab binder: 1; NR1D1 modulator: 43*; NR2E3 ag-2: 5; Rev-erbA confirm: 7

What do the screens show for `CCN(CC)CCNC(=O)CN1C(=O)CSc2ccc(S(=O)(=O)N3CCOCC3)cc21`?
PG9 Ab binder: 0; NR2E3 ag-1: 32; NR1D1 modulator: -1

How did CCOc1cccc2sc(Nc3nc4ccc(NC(C)=O)cc4s3)nc12 do in these assays?
PG9 Ab binder: 8; NR2E3 ag-1: -23; NR1D1 modulator: 49*; NR2E3 ag-2: 3; Rev-erbA confirm: 16

What do the screens show for `CCOc1cc(N2CCOCC2)c(OCC)cc1NC(=O)COc1ccc2ccc(=O)oc2c1`?
NR2E3 ag-2: 4

How did N#C/C(=C\c1ccc(-c2ccccc2C(=O)O)o1)c1nc2ccccc2[nH]1 do in these assays?
PG9 Ab binder: -24; NR2E3 ag-1: 12; NR1D1 modulator: 13; NR2E3 ag-2: -11

Results for COc1cc(SC)ccc1C(=O)Nc1ccc(Cl)cn1 ?
PG9 Ab binder: 0; NR2E3 ag-1: -84; NR1D1 modulator: 18*; NR2E3 ag-2: 3; Rev-erbA confirm: 34*; RORg DNA counter: inactive

What do the screens show for `COc1cccc2cc(C(=O)NCc3ccc(Cl)cc3)c(=O)oc12`?
PG9 Ab binder: 0; NR2E3 ag-1: 16; NR1D1 modulator: 21*; NR2E3 ag-2: -1; Rev-erbA confirm: 10

Results for CCCCn1c(CN2CCN(c3cccc(Cl)c3)CC2)nc2c1c(=O)n(C)c(=O)n2C ?
PG9 Ab binder: 0; NR2E3 ag-1: -14; NR1D1 modulator: 0; NR2E3 ag-2: -1

What do the screens show for `COc1nc(-c2ccccc2)ccc1-c1noc(-c2cccnc2)n1`?
PG9 Ab binder: -2; NR2E3 ag-1: -9; NR1D1 modulator: 35*; NR2E3 ag-2: 1; Rev-erbA confirm: 5

Results for Cc1ccc(CN2CC(N3CCN(CCO)CC3)CS2(=O)=O)cc1 (stereo not given) ?
PG9 Ab binder: -1; NR2E3 ag-1: -2; NR1D1 modulator: 3

Screening results (PubChem BioAssay)
